The record followed here is ChEMBL document CHEMBL1138825, “N-phenylphenylglycines as novel corticotropin releasing factor receptor antagonists” (J Med Chem, 2004).

For data set [1], the target named is T1, Corticotropin-releasing factor receptor 1 (Homo sapiens, UniProt P34998).
T1 sequence (P34998 whole entry): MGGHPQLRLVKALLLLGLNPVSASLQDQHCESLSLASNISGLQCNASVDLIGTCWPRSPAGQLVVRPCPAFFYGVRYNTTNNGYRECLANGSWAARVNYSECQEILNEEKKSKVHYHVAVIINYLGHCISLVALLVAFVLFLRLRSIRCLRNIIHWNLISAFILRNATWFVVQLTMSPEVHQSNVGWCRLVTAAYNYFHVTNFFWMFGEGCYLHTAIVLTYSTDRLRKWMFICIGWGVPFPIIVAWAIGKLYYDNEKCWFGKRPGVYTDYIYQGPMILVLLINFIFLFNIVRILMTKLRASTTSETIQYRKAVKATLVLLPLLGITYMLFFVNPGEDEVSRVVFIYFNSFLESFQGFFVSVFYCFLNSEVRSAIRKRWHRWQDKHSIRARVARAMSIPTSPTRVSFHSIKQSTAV
Description: Binding affinity towards human corticotropin releasing factor (h-CRF1) receptor. The essentials: (§1)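 Ki values were measured in duplicate. If the duplicate Ki values differed by more than 15%, further duplicate runs were done until this criterion was met, and the determinations were averaged. Mean Ki is reported where there was more than one determination. Internal control compounds were run on every plate.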

Data set [2] concerns the target T1, Corticotropin-releasing factor receptor 1. Description: Binding affinity of compound towards human Corticotropin releasing factor receptor 1.
Data set [3] shares this target. Description: Binding affinity of compound towards human corticotropin releasing factor (h-CRF1) receptor showed a 2-fold activity in racemic mixture; inactive. The essentials: as §1
Data set [4] concerns the target T2, Corticotropin-releasing factor receptor 2 (Homo sapiens, UniProt Q13324).
T2 sequence (Q13324 whole entry): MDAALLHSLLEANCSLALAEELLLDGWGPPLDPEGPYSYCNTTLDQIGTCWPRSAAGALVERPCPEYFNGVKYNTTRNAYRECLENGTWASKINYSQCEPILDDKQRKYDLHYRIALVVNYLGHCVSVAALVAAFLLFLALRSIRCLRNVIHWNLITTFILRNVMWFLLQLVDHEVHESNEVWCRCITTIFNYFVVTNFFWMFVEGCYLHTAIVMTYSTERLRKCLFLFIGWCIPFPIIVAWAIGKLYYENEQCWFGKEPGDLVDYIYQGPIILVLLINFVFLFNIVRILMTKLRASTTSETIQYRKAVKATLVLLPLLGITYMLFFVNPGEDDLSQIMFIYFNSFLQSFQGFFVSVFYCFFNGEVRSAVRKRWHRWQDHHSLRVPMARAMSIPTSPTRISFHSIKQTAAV
Description: Binding affinity of compound towards human Corticotropin releasing factor receptor 2; inactive at 10 uM.

For data set [5], the target named is T3, 5-hydroxytryptamine receptor 1A (Homo sapiens, UniProt P08908).
T3 sequence (P08908 whole entry): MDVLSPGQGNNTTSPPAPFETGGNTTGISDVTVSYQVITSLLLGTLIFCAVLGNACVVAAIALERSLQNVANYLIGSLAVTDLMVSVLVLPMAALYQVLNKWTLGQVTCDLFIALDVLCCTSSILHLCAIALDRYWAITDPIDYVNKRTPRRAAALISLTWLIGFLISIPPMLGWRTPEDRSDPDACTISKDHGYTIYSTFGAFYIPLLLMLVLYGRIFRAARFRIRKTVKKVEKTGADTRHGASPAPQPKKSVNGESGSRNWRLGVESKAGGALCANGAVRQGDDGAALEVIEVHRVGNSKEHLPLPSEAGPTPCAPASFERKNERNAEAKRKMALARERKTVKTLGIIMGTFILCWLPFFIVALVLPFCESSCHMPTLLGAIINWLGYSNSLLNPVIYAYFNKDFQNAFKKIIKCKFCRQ
Briefly: Binding affinity of compound towards serotonin 5-hydroxytryptamine 1A receptor; inactive at 10 uM.

The target in data set [6] is 5-hydroxytryptamine receptor 1B (Homo sapiens, UniProt P28222). Briefly: Binding affinity of compound towards serotonin 5-hydroxytryptamine 1B receptor; inactive at 10 uM.
Chain of 5-hydroxytryptamine receptor 1B (P28222 whole entry): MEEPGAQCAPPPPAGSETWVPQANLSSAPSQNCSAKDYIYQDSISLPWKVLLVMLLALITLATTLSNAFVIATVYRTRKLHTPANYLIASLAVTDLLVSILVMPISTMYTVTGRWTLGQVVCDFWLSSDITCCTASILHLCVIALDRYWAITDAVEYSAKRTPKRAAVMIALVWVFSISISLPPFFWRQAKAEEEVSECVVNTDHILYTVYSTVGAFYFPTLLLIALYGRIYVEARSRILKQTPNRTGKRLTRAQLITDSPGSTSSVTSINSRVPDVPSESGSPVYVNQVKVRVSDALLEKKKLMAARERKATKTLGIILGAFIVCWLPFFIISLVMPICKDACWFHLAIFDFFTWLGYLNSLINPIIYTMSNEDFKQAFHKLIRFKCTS
Data set [7] addresses 5-hydroxytryptamine receptor 2A (Homo sapiens, UniProt P28223). Briefly: Binding affinity of compound towards serotonin 5-hydroxytryptamine 2A receptor; inactive at 10 uM.
The target in data set [8] is 5-hydroxytryptamine receptor 1D (Homo sapiens, UniProt P28221). Briefly: Binding affinity of compound towards serotonin 5-hydroxytryptamine 1D receptor; inactive at 10 uM.
Chain of 5-hydroxytryptamine receptor 1D (P28221 whole entry): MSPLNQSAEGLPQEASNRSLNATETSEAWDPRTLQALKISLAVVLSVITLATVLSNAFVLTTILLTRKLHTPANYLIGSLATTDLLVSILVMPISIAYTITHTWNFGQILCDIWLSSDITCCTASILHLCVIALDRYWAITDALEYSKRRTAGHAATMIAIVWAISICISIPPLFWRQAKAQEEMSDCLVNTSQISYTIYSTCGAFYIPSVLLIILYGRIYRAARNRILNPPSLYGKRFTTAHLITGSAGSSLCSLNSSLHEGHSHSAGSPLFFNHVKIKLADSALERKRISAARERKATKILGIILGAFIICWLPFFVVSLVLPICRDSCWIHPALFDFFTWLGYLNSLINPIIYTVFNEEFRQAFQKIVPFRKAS
Data set [9] concerns the target 5-hydroxytryptamine receptor 7 (Homo sapiens, UniProt P34969). Description: Binding affinity of compound towards serotonin 5-hydroxytryptamine 7 receptor; inactive at 10 uM.
The target in data set [10] is 5-hydroxytryptamine receptor 6 (Homo sapiens, UniProt P50406). Briefly: Binding affinity of compound towards serotonin 5-hydroxytryptamine 6 receptor; inactive at 10 uM.
Chain of 5-hydroxytryptamine receptor 6 (P50406 whole entry): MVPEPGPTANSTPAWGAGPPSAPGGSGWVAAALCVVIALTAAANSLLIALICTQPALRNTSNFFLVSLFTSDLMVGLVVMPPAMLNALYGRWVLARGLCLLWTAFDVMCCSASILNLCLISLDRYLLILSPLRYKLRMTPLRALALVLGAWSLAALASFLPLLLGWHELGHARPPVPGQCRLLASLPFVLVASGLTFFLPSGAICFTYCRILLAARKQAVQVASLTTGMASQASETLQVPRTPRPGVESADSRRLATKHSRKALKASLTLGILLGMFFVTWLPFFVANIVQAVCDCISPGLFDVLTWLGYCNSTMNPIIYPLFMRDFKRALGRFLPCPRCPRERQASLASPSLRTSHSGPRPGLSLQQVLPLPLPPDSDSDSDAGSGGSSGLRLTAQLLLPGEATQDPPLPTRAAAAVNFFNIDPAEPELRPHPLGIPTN
The nature of data set [11]: Compound was evaluated for total body clearance. The class given is ADME. The note with it: read-out: Activity (converted).
A short description of data set [12]: Compound was evaluated for volume of distribution at steady state. The class given is ADME. As to conditions: read-out: Activity.
Data set [13] can be described thus: Compound was evaluated for half-life period. The class given is ADME. The essentials:
(§2)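 Cassette dosing in beagle dogs (n = 2 per route), with each compound given alongside seven others. Oral dose was 1 mg/kg, with sampling at 0, 0.5, 1, 2, 4, 6, 8 and 24 h. Plasma drug levels were measured by LC/MS/MS.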

Data set [14] in a line: Compound was evaluated for oral bioavailability. The class given is ADME, organism-based. As to conditions: in vivo, read-out: Bioavailabiility. Summed up:
as §2

Data set [15] has as its target T1, Corticotropin-releasing factor receptor 1. Description: Binding affinity of compound towards human corticotropin releasing factor (h-CRF1) receptor; inactive. Summed up: as §1
The target is the same in data set [16]. Description: Binding affinity of compound towards human corticotropin releasing factor (h-CRF1) receptor showed a 2-fold activity in racemic mixture. Summed up:
as §1

Chain of 5-hydroxytryptamine receptor 7 (P34969 whole entry): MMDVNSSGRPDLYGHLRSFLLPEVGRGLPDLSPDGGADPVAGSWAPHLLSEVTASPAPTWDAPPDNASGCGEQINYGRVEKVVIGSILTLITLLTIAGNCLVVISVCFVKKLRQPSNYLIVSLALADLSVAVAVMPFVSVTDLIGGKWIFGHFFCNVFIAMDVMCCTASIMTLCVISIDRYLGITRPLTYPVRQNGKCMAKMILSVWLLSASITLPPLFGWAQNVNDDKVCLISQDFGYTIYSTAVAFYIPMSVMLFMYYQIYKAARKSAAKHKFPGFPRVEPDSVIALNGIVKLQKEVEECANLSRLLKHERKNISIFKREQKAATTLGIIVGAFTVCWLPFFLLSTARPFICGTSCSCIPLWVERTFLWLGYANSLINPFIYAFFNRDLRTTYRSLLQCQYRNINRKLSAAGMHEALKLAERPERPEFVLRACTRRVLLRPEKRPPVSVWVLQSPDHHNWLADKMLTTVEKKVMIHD
Chain of 5-hydroxytryptamine receptor 2A (P28223 whole entry): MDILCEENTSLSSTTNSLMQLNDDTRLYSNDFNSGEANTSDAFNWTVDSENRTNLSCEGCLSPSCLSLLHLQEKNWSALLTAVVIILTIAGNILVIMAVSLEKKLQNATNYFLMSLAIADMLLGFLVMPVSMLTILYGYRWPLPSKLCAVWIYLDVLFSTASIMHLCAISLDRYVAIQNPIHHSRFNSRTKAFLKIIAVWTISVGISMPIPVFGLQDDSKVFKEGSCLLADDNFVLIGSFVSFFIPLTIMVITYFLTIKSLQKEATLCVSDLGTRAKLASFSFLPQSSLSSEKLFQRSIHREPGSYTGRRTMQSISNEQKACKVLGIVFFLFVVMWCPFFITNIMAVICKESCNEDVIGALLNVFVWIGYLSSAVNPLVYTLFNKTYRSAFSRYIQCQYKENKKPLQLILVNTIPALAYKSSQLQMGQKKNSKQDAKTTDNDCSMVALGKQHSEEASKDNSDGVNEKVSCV

In general, Ki refers to a measure of affinity in units of concentration, obtained from inhibition or displacement. In turn, `COc1ccc(OC)c(C(Nc2ccc(C)cc2Cl)C(=O)CCc2ccncc2)c1` (stereo not given) returned an inhibition constant Ki in data set [1] of over 10000 nM.
The molecule `Cc1ccccc1[C@H](Nc1ccc(Cl)cc1Cl)C(=O)CCc1ccncc1` gave a Ki in [1] of 3180 nM.
The same measure, in the same setting: the same measure for `Cc1ccccc1C(Nc1ccc(Cl)cc1C(F)(F)F)C(=O)CCc1ccncc1` (stereo not given): 469 nM; for `O=C(CCc1ccncc1)C(Nc1ccccc1Cl)c1ccccc1Br` (stereo not given): 7330 nM; for `COc1ccc(C(Nc2ccc(C)cc2Cl)C(=O)CCc2ccncc2)c(OC)c1` (stereo not given): over 10000 nM.
In data set [1], `Cc1ccc(NC(C(=O)CCc2cccnc2)c2ccccc2Br)c(Cl)c1` (stereo not given) displayed an inhibition constant (Ki) of over 10000 nM.
For the molecule `COc1ccc(C(=O)C(Nc2ccc(C)cc2Cl)c2ccccc2Br)cc1O` (stereo not given), affinity in data set [1] was put at a Ki of 1070 nM.
Consider `Cc1ccc(NC(C(=O)CCc2ccncc2)c2ccccc2F)c(Cl)c1` (stereo not given), for which the Ki in data set [2] is over 10000 nM.
Regarding `Cc1ccc(N[C@H](C(=O)CCc2ccncc2)c2ccccc2Br)c(Cl)c1`, the Ki result in data set [3] is given as “Not Active”.
In the case of `Cc1ccc(NC(C(=O)Cc2ccncc2)c2ccccc2Br)c(Cl)c1` (stereo not given), the Ki in [1] was over 10000 nM.
Same read-out and setting: the same measure for `Cc1ccc(NC(C(=O)CCc2ccncc2)c2ccccc2)c(Cl)c1` (stereo not given): over 10000 nM; for `Cc1ccc(NC(C(=O)CCc2ccncc2)c2cccc(Cl)c2)c(Cl)c1` (stereo not given): over 5000 nM.
For the molecule `Cc1ccc(NC(C(=O)CCc2ccncc2)c2ccccc2C)c(F)c1` (stereo not given), the Ki in data set [1] was 439 nM.
On the same count and under the same terms, to `Cc1ccc(C(Nc2ccc(C)cc2Cl)C(=O)CCc2ccncc2)cc1` (stereo not given) belongs over 10000 nM; to `Cc1ccc(NC(C(=O)CCc2ccccn2)c2ccccc2Br)c(Cl)c1` (stereo not given), over 10000 nM; to `COc1ccc(C(=O)C(Nc2ccc(Cl)cc2Cl)c2ccccc2C)cc1OC` (stereo not given), over 10000 nM.
Same read-out and setting: the same measure for `Cc1ccc(NC(C(=O)CCc2cnc[nH]2)c2ccccc2Br)c(Cl)c1` (stereo not given): over 10000 nM; for `Cc1cccc(C(Nc2ccc(C)cc2Cl)C(=O)CCc2ccncc2)c1` (stereo not given): over 10000 nM.
Regarding `Cc1ccc(NC(C(=O)CCc2ccncc2)c2ccccc2Br)c(Cl)c1` (stereo not given), the Ki entry in data set [4] is “Not Active”; in data set [2] it was 1040 nM.
With `C=Cc1ccccc1C(Nc1ccc(C)cc1Cl)C(=O)CCc1ccncc1` (stereo in doubt; 4), the inhibition constant (Ki) in data set [1] was 752 nM.
The same measure, in the same setting: to `CC(=O)Nc1cccc(C(=O)C(Nc2ccc(Cl)cc2Cl)c2ccccc2Br)c1` (stereo not given) belongs 514 nM; to `Cc1ccc(NC(C(=O)CCc2ccncc2)c2ccc(Cl)cc2)c(Cl)c1` (stereo not given), over 10000 nM.
What is called half-life is the time needed for the level to fall by half in the phase considered. Low readings indicate rapid decline, high ones slow decline. On to `Cc1ccccc1[C@@H](Nc1ccc(Cl)cc1Cl)C(=O)CCc1ccncc1`, for which the inhibitory constant (Ki) result in [5], in data set [6], in [7], in [8], in data set [9] and in data set [10] was “Not Active” each time. Besides, the affinity in data set [1] corresponds to a Ki of 154 nM. Further, in data set [11], the clearance is 21.7 mL/min/kg. In addition, in [12], the Vd came to 1.8 L/kg. This molecule also showed a half-life in data set [13] of 1.7 h. In data set [14], the bioavailability was 7%.
For the molecule `Cc1ccccc1C(Nc1ccc(Cl)cc1Cl)C(=O)c1cccc(O)c1` (stereo not given), the Ki in [1] is over 10000 nM.
The same measure, in the same setting: the same measure for `Cc1ccc(NC(C(=O)CCc2ccncc2)c2ccccc2C(C)C)c(Cl)c1` (stereo not given): 3300 nM; for `COc1cccc(C(Nc2ccc(C)cc2Cl)C(=O)CCc2ccncc2)c1` (stereo not given): over 10000 nM.
Molecule `Cc1ccc(NC(C(=O)CCc2ccccc2)c2ccccc2Br)c(Cl)c1` (stereo not given) returned a Ki in [1] of over 10000 nM.
Same read-out and setting: to `COc1cccc(OC)c1C(Nc1ccc(C)cc1Cl)C(=O)CCc1ccncc1` (stereo not given) belongs over 10000 nM; to `COc1ccc(C(=O)C(Nc2ccc(Cl)cc2Cl)c2ccccc2C)cc1O` (stereo not given), 387 nM; to `Cc1ccc(NC(C(=O)CCc2ccncc2)c2ccccc2C)c(Cl)c1` (stereo not given), 922 nM.
`Cc1ccc(N[C@@H](C(=O)CCc2ccncc2)c2ccccc2C)c(Cl)c1` registered a Ki in data set [1] of 244 nM.
On the same count and under the same terms, to `CN(c1ccccc1Cl)C(C(=O)CCc1ccncc1)c1ccccc1Br` (stereo not given) belongs over 10000 nM.
On to `Cc1ccc(N[C@H](C(=O)CCc2ccncc2)c2ccccc2C)c(Cl)c1`, for which the inhibition constant (Ki) result in data set [15] is “Not Active”.
Turning to `O=C(CCc1ccncc1)C(Nc1ccc(Cl)cc1Cl)c1ccccc1Br` (stereo not given), the Ki in data set [1] was 204 nM.
`Cc1cc(F)ccc1C(Nc1ccc(Cl)cc1Cl)C(=O)CCc1ccncc1` (stereo not given) gave an inhibitory constant (Ki) in data set [1] of 512 nM.
The same measure, in the same setting: the same measure for `C=Cc1ccccc1C(Nc1ccc(C)cc1Cl)C(=O)CCc1ccncc1` (stereo in doubt; 32): 752 nM; for `Cc1ccc(NC(C(=O)CCc2ccc(F)cc2)c2ccccc2Br)c(Cl)c1` (stereo not given): over 10000 nM; for `O=C(CCc1ccncc1)C(Nc1ccc(Cl)cc1Cl)c1ccccc1C(F)(F)F` (stereo not given): 1000 nM.
For the molecule `Cc1ccc(N[C@@H](C(=O)CCc2ccncc2)c2ccccc2Br)c(Cl)c1`, the Ki in data set [16] turned out to be 546 nM.
Molecule `CCc1ccccc1C(Nc1ccc(Cl)cc1Cl)C(=O)CCc1ccncc1` (stereo not given) showed an inhibitory constant (Ki) in data set [1] of 330 nM.
In the case of `Cc1ccccc1C(Nc1ccc(Cl)cc1Cl)C(=O)CCc1ccncc1` (stereo not given), in [1], the affinity corresponds to a Ki of 370 nM.
Molecule `Cc1ccc(NC(C(=O)CCc2ccncc2)c2ccccc2C)c(C(F)(F)F)c1` (stereo not given) had a Ki in data set [1] of 641 nM.
The same measure, in the same setting: the same measure for `Cc1cccc(C)c1C(Nc1ccc(Cl)cc1Cl)C(=O)CCc1ccncc1` (stereo not given): 338 nM; for `COc1ccccc1C(Nc1ccc(C)cc1Cl)C(=O)CCc1ccncc1` (stereo not given): over 10000 nM.
